In PMC9499614 (ACS chemical biology, 2022):
Where two headings read alike, the source gives them in different places.

Assays:
[1] = tested on: Sirt7-CLB; assay: NanoBit; type: binding; conditions: H3K18-acetylated nucleosomes with ADPr
Summary of the method: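 Sirt7 was fused C-terminally to the NanoLuc large-bit fragment and purified natively. […] Buffer: 50 mM Tris pH 8.0, 250 µg/ml BSA. Incubated 20 min at RT. NanoGlow substrate added (50x final dilution), equilibrated 5 min at 37°C, luminescence read every 30 s for 15 min.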

[2] = biological target: Sirt7-CLB (Sirt7 with the NanoLuc large bit fused to its C-terminus) (UniProt Q9NRC8); assay: split reporter
[3] = biological target: T1, Sirt7 (Homo sapiens, UniProt Q9NRC8); conditions: cited from earlier work; for activity of recombinant apoSirt7 (in words): in vitro
T1 sequence (Q9NRC8 1-400): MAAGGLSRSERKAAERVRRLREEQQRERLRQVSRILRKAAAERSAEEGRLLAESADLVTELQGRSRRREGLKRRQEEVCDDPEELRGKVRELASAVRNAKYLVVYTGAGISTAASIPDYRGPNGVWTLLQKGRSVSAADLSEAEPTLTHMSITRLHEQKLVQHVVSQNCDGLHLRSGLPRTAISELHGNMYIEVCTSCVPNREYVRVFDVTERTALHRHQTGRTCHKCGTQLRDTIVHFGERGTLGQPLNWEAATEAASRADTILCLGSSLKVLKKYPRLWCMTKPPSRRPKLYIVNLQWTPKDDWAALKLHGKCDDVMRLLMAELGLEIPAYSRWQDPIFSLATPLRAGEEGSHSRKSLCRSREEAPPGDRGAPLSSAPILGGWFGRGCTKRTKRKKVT

[4] = biological target: T1, Sirt7; type: biochemical; conditions: saturating H3K18-Deca peptide, variable NAD^+
Summary of the method: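 NAD⁺ serially diluted (10-10000 µM) in 50 mM Tris pH 8.0. Mixed 1:1 with 500 µM (pre-mix) H3K18Ac-DNB or H3K18Deca-DNB peptide in 50 mM Tris pH 8.0, 20% DMSO, 1 mM DTT. Pre-incubated 10 min at 37°C. Started with Sirt7 complex carrying 2 µM nicotinamidase, run 30-60 min, quenched with 6% TFA. HPLC monitored at 400 nm; Michaelis-Menten fit.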

[5] = biological target: T2, apoSirt7 (Homo sapiens, UniProt Q9NRC8); assay: Michaelis-Menten kinetics with variable H3K18 acylated peptide, apoSirt7; type: biochemical; conditions: uncomplexed Sirt7, H3K18Ac
T2 sequence (Q9NRC8 1-400): T1 sequence (Q9NRC8 1-400)
Summary of the method: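 Acylated H3K18 peptide serially diluted in 50 mM Tris pH 8.0 with 20% DMSO. 20 µL of Sirt7 solution was mixed with 20 µL of peptide at 37°C. Reactions were started with 10 µL of 10 mM NAD⁺ stock, run 5-60 min at 37°C and quenched with 6% TFA. Products were resolved by C18 HPLC. Product concentration = deacetylated/acetylated peak ratio × total substrate. Three independent experiments; Michaelis-Menten fit.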

[6] = tested on: acidic patch regions of nucleosomes; assay: LANA-FAM nucleosome binding and competition with Sirt7; parameters: species or system human; conditions: LANA-FAM pre-bound to nucleosomes, fluorescence anisotropy

## Nc1ncnc2c1ncn2[C@@H]1O[C@H](COP(=O)(O)OP(=O)(O)OC[C@H]2OC(O)[C@H](O)[C@@H]2O)[C@@H](O)[C@H]1O (stereo partly shown) [ADPr, ADP-ribose]
[1]
  reduction in Kd value on ADPr addition: 2.5 fold

## H3K18-acetylated small bit nucleosomes (SMB-AcNucs) (from UniProt P0C0S8 1-130; P68431 1-136; P62805 1-103) (complex)
[2]
  Kd: 3.75 nM

## Sirt7: 400 amino acid protein within the Class III deacetylase family; recombinant, E. coli
[3]; no reference number at the word, ref [19],[28] in sentence
  activity of recombinant apoSirt7 (in words): completely inactive
[3]; ref [19]
  activity of recombinant apoSirt7 (in words): completely inactive
[3]; ref [19],[40]
  activity of apoSirt7 (in words): inactive
[4]; read-out: KM^NAD, 50 mM Tris pH 8.0, 37°C, 30-60 min, HPLC
  Km: 680 ± 80 µM
[4]
  kcat/KM: 32±4.1 M^−1x s^−1
[4]; 50 mM Tris pH 8.0, 37°C, 30-60 min, HPLC
  kcat: 0.022 ± 0.001 s⁻¹
[5]
  H3K18 deacetylation activity (in words): very low, but readily measurable H3K18 deacetylation activity
[6]
  displacement of LANA-FAM from nucleosomes (in words): Competitive displacement of LANA-FAM peptide from the pre-formed LANA-nucleosomal complex
